# Measured values from different studies.
# PIK3CA: Phosphatidylinositol 4,5-bisphosphate 3-kinase catalytic subunit alpha isoform (PIK3CA, Homo sapiens, UniProt P42336)
# PIK3CA E542K: Phosphatidylinositol 4,5-bisphosphate 3-kinase catalytic subunit alpha isoform (PIK3CA, Homo sapiens, UniProt P42336, E542K)
Compound,target,effect on,action,method,concentration,measurement,value
CO[C@@H]1[C@H](N(C)C(=O)c2ccccc2)C[C@H]2O[C@]1(C)n1c3ccccc3c3c4c(c5c6ccccc6n2c5c31)C(=O)NC4,"Phosphatidylinositol 4,5-bisphosphate 3-kinase catalytic subunit alpha isoform (PIK3CA, Homo sapiens, UniProt P42336, E545K)",enzyme activity,inhibitor,,1 µM,inhibition,0%
C#Cc1cc(-c2cc(Nc3nc(N[C@@H](C)c4ccc(F)cn4)ncc3Cl)n[nH]2)ccc1C=O,PIK3CA,enzyme activity,inhibitor,,0.2 µM,inhibition,7.89%
CN1CCN(C(=O)c2ccc(NC(=O)Nc3ccc(N(C)c4ccnc(Nc5ccc(CS(C)(=O)=O)cc5)n4)cc3)cc2)CC1,"Phosphatidylinositol 4,5-bisphosphate 3-kinase catalytic subunit alpha isoform (PIK3CA, Homo sapiens, UniProt P42336, M1043I)",binding,,,1 µM,remaining binding,100%
C#Cc1cnc(Nc2ccnc(CO)c2)nc1Nc1ccccc1S(C)(=O)=NC#N (centres unmarked),PIK3CA,cell-free assay,,,1 µM,remaining signal,100%
C[C@H]1CC[C@H](n2c3cnccc3c3cnc(Nc4ccc5c(n4)CCN(C(=O)CO)C5)nc32)CC1,PIK3CA E542K,cell-free assay,,,1 µM,remaining signal,100%
C1=C/COCc2cc(ccc2OCCN2CCCC2)Nc2nccc(n2)-c2cccc(c2)COC/1,PIK3CA E542K,binding,,,0.1 µM,remaining binding,68%
Cc1cc(O)c(-c2ccc([C@@H](C)CN(C)C)cc2)c2c1[nH]c(=O)c1sccc12,PIK3CA,enzyme activity,inhibitor,,0.1 µM,inhibition,-4.62%
Cc1ccc(NC(=O)c2ccnc(C(F)(F)F)c2)cc1-c1cc(OCCO)nc(N2CCOCC2)c1,"Phosphatidylinositol 4,5-bisphosphate 3-kinase catalytic subunit alpha isoform (PIK3CA, Homo sapiens, UniProt P42336, H1047L)",binding,,,1 µM,remaining binding,98%
CC#CC(=O)N1CCC[C@H]1c1nc(-c2ccc(C(=O)Nc3ccccn3)cc2)c2c(N)nccn12,"Phosphatidylinositol 4,5-bisphosphate 3-kinase catalytic subunit alpha isoform (PIK3CA, Homo sapiens, UniProt P42336, C420R)",enzyme activity,inhibitor,,1 µM,inhibition,17%
N#Cc1ccc(NC(=O)Nc2ccccc2)cc1,PIK3CA,cell-free assay,,competition with immobilised ligand,25 µM,remaining binding,92%
C=CC(=O)N1CCC[C@@H](n2nc(-c3ccc(Oc4ccccc4)cc3)c3c(N)ncnc32)C1,"Phosphatidylinositol 4,5-bisphosphate 3-kinase catalytic subunit alpha isoform (PIK3CA, Homo sapiens, UniProt P42336, I800L)",enzyme activity,inhibitor,,1 µM,inhibition,8%
CCCCC(=O)Nc1ccc(-c2ccc3ncn(CCC)c(=O)c3c2)cn1,PIK3CA E542K,binding,,competition with immobilised ligand,0.5 µM,remaining binding,96%
COc1ccc2[nH]c3c4[nH]c5ccc(OC)cc5c4c4c(c3c2c1)C(=O)NC4=O,PIK3CA E542K,binding,,,1 µM,remaining binding,92%
C=CC(=O)N1CCC([C@@H]2CCNc3c(C(N)=O)c(-c4ccc(Oc5ccccc5)cc4)nn32)CC1,PIK3CA,enzyme activity,inhibitor,,1 µM,inhibition,0%
